Format in all cases: functional, cell-based
Experiment [1] concerns HeLa. As to the kind of experiment: Cytotoxicity against human HeLa cells after 72 hrs by XTT assay. In short, it runs like this: (§1)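 Cells grown in DMEM (A549, HT-29, HeLa) or RPMI1640 (HL-60), both with 10% heat-inactivated fetal bovine serum, were exposed to compound across a concentration range for 72 h at 37 °C in humidified air/CO₂ (19/1), then read by XTT. Measurements were in triplicate. IC50 is the concentration giving 50% proliferation inhibition versus untreated controls, reported as mean ± S.D. of three independent determinations.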

The test system of experiment [2] is A549. As to the kind of experiment: Cytotoxicity against human A549 cells after 72 hrs by XTT assay. The note with it: A549, 72 h. The gist of the method:
as §1

Experiment [3] has as its system HT-29. As to the kind of experiment: Cytotoxicity against human HT-29 cells after 72 hrs by XTT assay. Conditions: HT-29, 72 h. In short, it runs like this:
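Cells grown in DMEM (A549, HT-29, HeLa) or RPMI1640 (HL-60), both with 10% heat-inactivated fetal bovine serum, were exposed to compound across a concentration range for 72 h at 37 °C in humidified air/CO₂ (19/1), then read by XTT. Measurements were in triplicate.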

The test system of experiment [4] is HL-60. As to the kind of experiment: Cytotoxicity against human HL60 cells after 72 hrs by XTT assay. The note with it: HL-60, 72 h. In short, it runs like this: as §1

In the case of `CC(=O)c1c(O)cc(O)cc1OC/C=C(\C)CC/C=C(\C)CCC=C(C)C`, the IC50 in experiment [1] amounted to 31 µM; in experiment [2], 32 µM; in experiment [3], 29 µM; in experiment [4], 31 µM.

`CC(C)=CCC/C(C)=C/COc1c(C/C=C(\C)CCC=C(C)C)c(O)c2c(=O)cc(-c3ccccc3)oc2c1C/C=C(\C)CCC=C(C)C`: the IC50 in experiment [1] was 30 µM; in experiment [2] it was 29 µM; in experiment [3] it was 32 µM.

As for `C=C1CC[C@H]2C(C)(C)CCC[C@]2(C)[C@H]1CC/C(C)=C/COc1cc(O)c2c(=O)c(OC/C=C(\C)CC[C@H]3C(=C)CC[C@H]4C(C)(C)CCC[C@]34C)c(-c3ccc(O)cc3)oc2c1`, the IC50 in experiment [1], in experiment [2] and in experiment [3] was over 100 µM throughout.

Regarding `C=C1CC[C@H]2C(C)(C)CCC[C@]2(C)[C@H]1CC/C(C)=C/COc1cc(O)c2c(=O)c(O)c(-c3ccc(O)cc3)oc2c1`, the IC50 in experiment [1], in experiment [2] and in experiment [3] was over 100 µM in each case.

Consider `C=C1CC[C@H]2C(C)(C)CCC[C@]2(C)[C@H]1CC/C(C)=C/Cc1c(O)cc(O)c2c(=O)c(O)c(-c3ccc(O)cc3)oc12`, for which the IC50 in experiment [1] came out at 30 µM; in experiment [2] it was 32 µM; in experiment [3], 29 µM.

On to `C=C1CC[C@H]2C(C)(C)CCC[C@]2(C)[C@H]1CC/C(C)=C/COc1c(-c2ccc(O)cc2)oc2cc(O)cc(O)c2c1=O`, for which the figures for the IC50 in experiment [1], in experiment [2] and in experiment [3] were 27 µM, 26 µM and 30 µM, respectively.

With `C=C1CC[C@H]2C(C)(C)CCC[C@]2(C)[C@H]1CC/C(C)=C/COc1cc(O)c2c(=O)c(OC/C=C(\C)CC[C@H]3C(=C)CC[C@H]4C(C)(C)CCC[C@]34C)c(-c3ccc(OC)cc3)oc2c1`, the IC50 in experiment [1], in experiment [2] and in experiment [3] was over 100 µM in each case.

On to `C=C1CC[C@H]2C(C)(C)CCC[C@]2(C)[C@H]1CC/C(C)=C/COc1cc(O)c2c(=O)c(O)c(-c3ccc(OC)cc3)oc2c1`, for which the IC50 in experiment [1], in experiment [2] and in experiment [3] was over 100 µM each time.

Consider `C=C1CC[C@H]2C(C)(C)CCC[C@]2(C)[C@H]1CC/C(C)=C/Cc1c(O)cc(O)c2c(=O)c(O)c(-c3ccc(OC)cc3)oc12`, for which the IC50 in experiment [1], in experiment [2] and in experiment [3] was over 100 µM in each case.

For `C=C1CC[C@H]2C(C)(C)CCC[C@]2(C)[C@H]1CC/C(C)=C/COc1c(-c2ccc(OC)cc2)oc2cc(O)cc(O)c2c1=O`, the IC50 turned out to be 30 µM in experiment [1], 30 µM in experiment [2] and 32 µM in experiment [3].

In the case of `CC(=O)c1ccc(C)cc1O`, the IC50 in experiment [1], in experiment [2], in experiment [3] and in experiment [4] was over 100 µM in each case.

For `CC(=O)c1c(O)cc(O)c2c1OC(C)(C)CC2`, the IC50 in experiment [1], in experiment [2], in experiment [3] and in experiment [4] was over 100 µM throughout.

`CC(=O)c1c(O)cc2c(c1O)CCC(C)(C)O2`: the IC50 in experiment [1], in experiment [2], in experiment [3] and in experiment [4] was over 100 µM each time.

Take `CC(=O)c1c(O)cc(OCC=C(C)C)cc1O`: the IC50 in experiment [1] is 30 µM; in experiment [2], over 100 µM; in experiment [3], 31 µM; in experiment [4] it was 32 µM.

Regarding `CC(=O)c1c(O)cc(O)cc1OCC=C(C)C`, the IC50 in experiment [1], in experiment [2], in experiment [3] and in experiment [4] was over 100 µM in each case.

Turning to `CC(=O)c1c(O)cc(O)c(CC=C(C)C)c1O`, the IC50 in experiment [1] worked out at 28 µM; in experiment [2] it was 29 µM; in experiment [3] it was 30 µM; in experiment [4] it was 32 µM.

For `CCCCCCCC/C=C\CCCCCCCCOc1cc(O)c(C(C)=O)c(OCCCCCCCC/C=C\CCCCCCCC)c1`, the IC50 in experiment [1], in experiment [2], in experiment [3] and in experiment [4] was over 100 µM each time.

Consider `CC(C)=CCC/C(C)=C/COc1cc(O)c2c(=O)c(OC/C=C(\C)CCC=C(C)C)c(-c3ccc(O)cc3)oc2c1`, for which the IC50 in experiment [1] was over 100 µM; in experiment [2] it was over 100 µM; in experiment [3] it was 31 µM.

`CC(C)=CCC/C(C)=C/Cc1c(O)cc(O)c2c(=O)c(O)c(-c3ccc(O)cc3)oc12`: the values for the IC50 in experiment [1], in experiment [2] and in experiment [3] were 30 µM, 26 µM and 30 µM, respectively.

Regarding `CC(C)=CCC/C(C)=C/COc1c(-c2ccc(O)cc2)oc2cc(O)cc(O)c2c1=O`, the IC50 in experiment [1] came out at 23 µM; in experiment [2], 27 µM; in experiment [3], 25 µM.

Consider `CC(=O)c1c(O)c2c(c3c1OC(C)(C)CC3)OC(C)(C)CC2`, for which the IC50 in experiment [1] was over 100 µM; in experiment [2], over 100 µM; in experiment [3], 32 µM; in experiment [4], 31 µM.

Turning to `CC(=O)c1c(O)c(CC=C(C)C)c(O)c(CC=C(C)C)c1O`, the IC50 in experiment [1], in experiment [2], in experiment [3] and in experiment [4] was over 100 µM each time.

Regarding `CC(=O)c1c(O)c(C/C=C(\C)CCC=C(C)C)c(O)c(C/C=C(\C)CCC=C(C)C)c1O`, the IC50 in experiment [1] is 31 µM; in experiment [2], 32 µM; in experiment [3], 20 µM; in experiment [4], 19 µM.

For the compound `CC(=O)c1c(O)cc(O)c(C/C=C(\C)CCC=C(C)C)c1O`, the IC50 in experiment [1] is 21 µM; in experiment [2], 20 µM; in experiment [3], 19 µM; in experiment [4] it was 19 µM.

As for `CC(=O)c1c(O)cc2c(c1O)CCC(C)(CC/C=C(\C)CCC=C(C)C)O2` (stereo not given), the IC50 in experiment [1] was 30 µM; in experiment [2], over 100 µM; in experiment [3] it was over 100 µM; in experiment [4] it was 31 µM.

With `CC(=O)c1c(OC/C=C(\C)CC/C=C(\C)CCC=C(C)C)cc(O)c(C/C=C(\C)CC/C=C(\C)CCC=C(C)C)c1O`, the IC50 in experiment [1] was over 100 µM; in experiment [2] it was over 100 µM; in experiment [3], over 100 µM; in experiment [4], 32 µM.

As to `CC(=O)c1c(O)cc(OC/C=C(\C)CC/C=C(\C)CCC=C(C)C)cc1O`, the IC50 in experiment [1] was 29 µM; in experiment [2], 32 µM; in experiment [3], 31 µM; in experiment [4], 32 µM.

For `CC(=O)c1c(O)cc(O)c(C/C=C(\C)CC/C=C(\C)CCC=C(C)C)c1O`, the IC50 was 13 µM in experiment [1], 22 µM in experiment [2], 18 µM in experiment [3] and 14 µM in experiment [4].

Take `CCCCCCCC/C=C\CCCCCCCCOc1cc(O)c(C(C)=O)c(O)c1`: the IC50 in experiment [1] was found to be 31 µM; in experiment [2], 31 µM; in experiment [3], 31 µM; in experiment [4] it was 32 µM.

Turning to `CCCCCCCC/C=C\CCCCCCCCOc1cc(O)cc(O)c1C(C)=O`, the IC50 in experiment [1] was 31 µM; in experiment [2], over 100 µM; in experiment [3] it was over 100 µM; in experiment [4] it was 32 µM.

For the compound `CCCCCCCC/C=C\CCCCCCCCc1c(O)cc(O)c(C(C)=O)c1O`, the IC50 in experiment [1], in experiment [2], in experiment [3] and in experiment [4] was over 100 µM each time.

`CCCCCCCCCCCCCCCCCCOc1cc(O)c(C(C)=O)c(O)c1`: the IC50 in experiment [1], in experiment [2], in experiment [3] and in experiment [4] was over 100 µM throughout.

With `CC(C)=CCC/C(C)=C/COc1cc2oc(-c3ccccc3)cc(=O)c2c(O)c1C/C=C(\C)CCC=C(C)C`, the IC50 in experiment [1] is 30 µM; in experiment [2], 32 µM; in experiment [3] it was 32 µM.

Regarding `CC(C)=CCC/C(C)=C/Cc1c(O)cc2oc(-c3ccccc3)cc(=O)c2c1O`, the IC50 in experiment [1] was determined as 32 µM; in experiment [2], 32 µM; in experiment [3], 33 µM.

Take `COc1ccc(-c2oc3cc(OC)cc(O)c3c(=O)c2OC)cc1`: the IC50 in experiment [1] turned out to be 28 µM; in experiment [2] it was 30 µM; in experiment [3], 26 µM.

As to `O=c1cc(-c2ccccc2)oc2cc(O)cc(O)c12` [CHRYSIN], the IC50 was 29 µM in experiment [1], over 100 µM in experiment [2] and over 100 µM in experiment [3].

As to `C=C1CC[C@H]2C(C)(C)CCC[C@]2(C)[C@H]1CC/C(C)=C/Cc1c(O)cc2oc(-c3ccc(O)cc3)c(O)c(=O)c2c1O` [DENTICULAFLAVONOL], the IC50 in experiment [1], in experiment [2] and in experiment [3] was over 100 µM in each case.

`COc1cccc2c1C(=O)c1c(O)c3c(c(O)c1C2=O)C[C@@](O)(C(=O)CO)C[C@@H]3O[C@H]1C[C@H](N)[C@H](O)[C@H](C)O1` [DOXORUBICIN]: the half-maximal inhibitory concentration (IC50) in experiment [1] came to 0.29 µM; in experiment [2], 0.26 µM.

For `COc1ccc(-c2oc3cc(O)cc(O)c3c(=O)c2OC)cc1` [ERMANIN], the IC50 in experiment [1] was found to be 31 µM; in experiment [2], 31 µM; in experiment [3] it was 32 µM.

Take `COc1ccc(-c2oc3cc(O)cc(O)c3c(=O)c2O)cc1` [KAEMPFERIDE]: the IC50 in experiment [1] is 23 µM; in experiment [2], 22 µM; in experiment [3] it was 32 µM.

Take `O=c1c(O)c(-c2ccc(O)cc2)oc2cc(O)cc(O)c12` [KAEMPFEROL]: the IC50 in experiment [1], in experiment [2] and in experiment [3] was over 100 µM throughout.

For `CC(C)=CCC/C(C)=C/Cc1c(O)cc2oc(-c3ccc(O)cc3)c(O)c(=O)c2c1O` [MACARANGIN], the IC50 in experiment [1], in experiment [2] and in experiment [3] was over 100 µM in each case.

The values above are taken from ChEMBL document CHEMBL1240465, “Prenylflavonoids and prenyl/alkyl-phloroacetophenones: synthesis and antitumour biological evaluation” (Eur J Med Chem, 2010).
